Measurements: ChEMBL document CHEMBL4706598 (Eur J Med Chem, 2020)
Active and inactive are the calls of the source. The rule behind the calls is not given here.

Tests used:
Dipeptidyl peptidase 8 = Dipeptidyl peptidase 8 (Homo sapiens, UniProt Q6V1X1); assay: Inhibition of DPP8 (unknown origin)
Dipeptidyl peptidase 9 = Dipeptidyl peptidase 9 (Homo sapiens, UniProt Q86TI2); assay: Inhibition of DPP9 (unknown origin)
HepG2 = assay: Cytotoxicity against human HepG2 cells assessed as reduction in cell viability at 1 to 100 uM measured after 48 hrs by MTT assay; assay type: cell-based; conditions: hepg2, 48 h, dose 1-100 µM
How it was run: (§1)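 HepG2 cells were exposed to compound at a range of concentrations for 48 h. Viability was measured by MTT assay. Mean ± SD, n = 3.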

Mus musculus [1] = assay: Anti-Hyperglycemic activity in high fat diet-fed/streptozotocin-induced type 2 diabetic mellitus C57BL/6 mouse model assessed as reduction in blood glucose level at 10 mg/kg/day for 14 days and measured on day 5; assay type: functional, organism-based; conditions: time 5.0 day
How it was run: (§2)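 HFD/STZ-induced type 2 diabetic male C57BL/6 mice were dosed at 10 mg/kg/day for 14 days. Plasma glucose was tracked over the treatment period and compared with diabetic controls. Mean ± SD of 4 mice. Statistics: one-way ANOVA with LSD post-test.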

Mus musculus [2] = assay: Anti-Hyperglycemic activity in high fat diet-fed/streptozotocin-induced type 2 diabetic mellitus C57BL/6 mouse model assessed as blood glucose level at 10 mg/kg, ip administered 30 mins prior to glucose challenge and measured after 0.5 hrs by IPGTT (reference value: 12.3 to 15.3 mM); assay type: functional; conditions: time 60 min, 1 h
How it was run: (§3)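 Male C57BL/6 mice made type 2 diabetic by high-fat diet plus streptozotocin. Each received a single intraperitoneal dose (1, 5 or 10 mg/kg) 30 min before an intraperitoneal glucose challenge. Blood glucose was read at 0, 0.5, 1, 1.5 and 2 h. Results are mean ± SD, n = 4.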

Mus musculus [3] = assay: Anti-Hyperglycemic activity in high fat diet-fed/streptozotocin-induced type 2 diabetic mellitus C57BL/6 mouse model assessed as reduction in AUC(0 to 120 mins) of blood glucose level at 10 mg/kg, ip administered 30 mins prior to glucose challenge and measured after 120 mins by IGTT; assay type: functional; conditions: C57BL/6, ip, 2.5 h, time 150 min
How it was run: (§4)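 Glucose tolerance tests (intraperitoneal or oral) in HFD/STZ type 2 diabetic male C57BL/6 mice. Glucose AUC was calculated over 0–120 min. Percent reduction came from AUC normalised to saline-challenged controls. Mean ± SD, n = 4. Statistics: one-way ANOVA with LSD post-test.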

Mus musculus [4] = assay: Anti-Hyperglycemic activity in high fat diet-fed/streptozotocin-induced type 2 diabetic mellitus C57BL/6 mouse model assessed as reduction in blood glucose level at 10 mg/kg/day for 14 days and measured on day 14; assay type: functional; conditions: C57BL/6, 336 h, time 14 day; how it was run: as §2
Mus musculus [5] = assay: Anti-Hyperglycemic activity in high fat diet-fed/streptozotocin-induced type 2 diabetic mellitus C57BL/6 mouse model assessed as blood glucose level at 10 mg/kg, ip administered 30 mins prior to glucose challenge and measured after 1.5 hrs by IPGTT (reference value: 12.3 to 15.3 mM); assay type: functional; conditions: time 120 min, 2 h; how it was run: as §3
Mus musculus [6] = assay: Anti-Hyperglycemic activity in high fat diet-fed/streptozotocin-induced type 2 diabetic mellitus C57BL/6 mouse model assessed as blood glucose level at 10 mg/kg, ip administered 30 mins prior to glucose challenge and measured after 2 hrs by IPGTT (reference value: 12.3 to 15.3 mM); assay type: functional; conditions: time 150 min, 2.5 h; how it was run: as §3
Mus musculus [7] = assay: Anti-Hyperglycemic activity in high fat diet-fed/streptozotocin-induced type 2 diabetic mellitus C57BL/6 mouse model assessed as blood glucose level at 10 mg/kg, ip administered 30 mins prior to glucose challenge and measured after 1 hrs by IPGTT (reference value: 12.3 to 15.3 mM); assay type: functional; conditions: time 90 min, 1.5 h; how it was run: as §3
Mus musculus [8] = assay: Anti-Hyperglycemic activity in high fat diet-fed/streptozotocin-induced type 2 diabetic mellitus C57BL/6 mouse model assessed as blood glucose level at 1 mg/kg, ip administered 30 mins prior to glucose challenge and measured after 1 hr by IPGTT (reference value: 12.7 +/- 0.7 mM); assay type: functional; conditions: time 90 min, 1.5 h; how it was run: as §3
Mus musculus [9] = assay: Anti-Hyperglycemic activity in high fat diet-fed/streptozotocin-induced type 2 diabetic mellitus C57BL/6 mouse model assessed as reduction in AUC(0 to 120 mins) of blood glucose level at 1 mg/kg, ip administered 30 mins prior to glucose challenge and measured after 120 mins by IGTT; assay type: functional; conditions: C57BL/6, ip, 2.5 h, time 150 min; how it was run: as §4
Mus musculus [10] = assay: Anti-Hyperglycemic activity in high fat diet-fed/streptozotocin-induced type 2 diabetic mellitus C57BL/6 mouse model assessed as reduction in AUC(0 to 120 mins) of blood glucose level at 10 mg/kg, po administered 30 mins prior to glucose challenge and measured after 120 mins by OGTT; assay type: functional; conditions: C57BL/6, po, 2.5 h, time 150 min; how it was run: as §4
Mus musculus [11] = assay: Anti-Hyperglycemic activity in high fat diet-fed/streptozotocin-induced type 2 diabetic mellitus C57BL/6 mouse model assessed as blood glucose level at 1 mg/kg, ip administered 30 mins prior to glucose challenge and measured after 0.5 hrs by IPGTT (reference value: 12.7 +/- 0.7 mM); assay type: functional; conditions: time 60 min; how it was run: as §3
Mus musculus [12] = assay: Anti-Hyperglycemic activity in high fat diet-fed/streptozotocin-induced type 2 diabetic mellitus C57BL/6 mouse model assessed as blood glucose level at 5 mg/kg, ip administered 30 mins prior to glucose challenge and measured after 2 hrs by IPGTT (reference value: 13.4 +/- 1.1 mM); assay type: functional; conditions: time 150 min, 2.5 h; how it was run: as §3
Mus musculus [13] = assay: Anti-Hyperglycemic activity in high fat diet-fed/streptozotocin-induced type 2 diabetic mellitus C57BL/6 mouse model assessed as blood glucose level at 10 mg/kg, po administered 30 mins prior to glucose challenge and measured after 30 mins by OGTT (reference value: 15.8 +/-4.5 mM); assay type: functional; conditions: time 60 min, 1 h
Mus musculus [14] = assay: Anti-Hyperglycemic activity in high fat diet-fed/streptozotocin-induced type 2 diabetic mellitus C57BL/6 mouse model assessed as reduction in AUC(0 to 120 mins) of blood glucose level at 5 mg/kg, ip administered 30 mins prior to glucose challenge and measured after 120 mins by IGTT; assay type: functional; conditions: C57BL/6, ip, 2.5 h, time 150 min; how it was run: as §4
Mus musculus [15] = assay: Anti-Hyperglycemic activity in high fat diet-fed/streptozotocin-induced type 2 diabetic mellitus C57BL/6 mouse model assessed as blood glucose level at 5 mg/kg, ip administered 30 mins prior to glucose challenge and measured after 0.5 hrs by IPGTT (reference value: 13.4 +/- 1.1 mM); assay type: functional; conditions: time 60 min, 1 h; how it was run: as §3
Mus musculus [16] = assay: Anti-Hyperglycemic activity in high fat diet-fed/streptozotocin-induced type 2 diabetic mellitus C57BL/6 mouse model assessed as blood glucose level at 10 mg/kg, po administered 30 mins prior to glucose challenge and measured after 90 mins by OGTT (reference value: 15.8 +/-4.5 mM); assay type: functional; conditions: time 120 min, 2 h
Mus musculus [17] = assay: Anti-Hyperglycemic activity in high fat diet-fed/streptozotocin-induced type 2 diabetic mellitus C57BL/6 mouse model assessed as blood glucose level at 10 mg/kg, po administered 30 mins prior to glucose challenge and measured after 60 mins by OGTT (reference value: 15.8 +/-4.5 mM); assay type: functional; conditions: time 90 min, 1.5 h
Mus musculus [18] = assay: Anti-Hyperglycemic activity in high fat diet-fed/streptozotocin-induced type 2 diabetic mellitus C57BL/6 mouse model assessed as blood glucose level at 5 mg/kg, ip administered 30 mins prior to glucose challenge and measured after 1 hr by IPGTT (reference value: 13.4 +/- 1.1 mM); assay type: functional; conditions: time 90 min, 1.5 h; how it was run: as §3
[19] = Cytotoxicity against human HepG2 cells assessed as cell viability at 100 uM measured after 48 hrs by MTT assay; assay type: cell-based; conditions: read-out: Activity; how it was run: as §1
Mus musculus [20] = assay: Anti-Hyperglycemic activity in high fat diet-fed/streptozotocin-induced type 2 diabetic mellitus C57BL/6 mouse model assessed as blood glucose level at 5 mg/kg, ip administered 30 mins prior to glucose challenge and measured after 1.5 hrs by IPGTT (reference value: 13.4 +/- 1.1 mM); assay type: functional; conditions: time 120 min, 2 h; how it was run: as §3
Mus musculus [21] = assay: Anti-Hyperglycemic activity in high fat diet-fed/streptozotocin-induced type 2 diabetic mellitus C57BL/6 mouse model assessed as blood glucose level at 10 mg/kg, po administered 30 mins prior to glucose challenge and measured after 120 mins by OGTT (reference value: 15.8 +/-4.5 mM); assay type: functional; conditions: time 150 min, 2.5 h
Mus musculus [22] = assay: Anti-Hyperglycemic activity in high fat diet-fed/streptozotocin-induced type 2 diabetic mellitus C57BL/6 mouse model assessed as blood glucose level at 1 mg/kg, ip administered 30 mins prior to glucose challenge and measured after 1.5 hrs by IPGTT (reference value: 12.7 +/- 0.7 mM); assay type: functional; conditions: time 120 min, 2 h; how it was run: as §3
Mus musculus [23] = assay: Anti-Hyperglycemic activity in high fat diet-fed/streptozotocin-induced type 2 diabetic mellitus C57BL/6 mouse model assessed as blood glucose level at 1 mg/kg, ip administered 30 mins prior to glucose challenge and measured after 2 hrs by IPGTT (reference value: 12.7 +/- 0.7 mM); assay type: functional; conditions: time 150 min, 2.5 h; how it was run: as §3
Dipeptidyl peptidase 4 = Dipeptidyl peptidase 4 (Homo sapiens, UniProt P27487); assay: Inhibition of DPP4 in human Caco-2 cells using AP-AFC as substrate preincubated with enzyme for 10 mins followed by substrate addition and measured after 10 mins by fluorescence based analysis; assay type: cell-based
Chain of Dipeptidyl peptidase 4 (P27487 whole entry): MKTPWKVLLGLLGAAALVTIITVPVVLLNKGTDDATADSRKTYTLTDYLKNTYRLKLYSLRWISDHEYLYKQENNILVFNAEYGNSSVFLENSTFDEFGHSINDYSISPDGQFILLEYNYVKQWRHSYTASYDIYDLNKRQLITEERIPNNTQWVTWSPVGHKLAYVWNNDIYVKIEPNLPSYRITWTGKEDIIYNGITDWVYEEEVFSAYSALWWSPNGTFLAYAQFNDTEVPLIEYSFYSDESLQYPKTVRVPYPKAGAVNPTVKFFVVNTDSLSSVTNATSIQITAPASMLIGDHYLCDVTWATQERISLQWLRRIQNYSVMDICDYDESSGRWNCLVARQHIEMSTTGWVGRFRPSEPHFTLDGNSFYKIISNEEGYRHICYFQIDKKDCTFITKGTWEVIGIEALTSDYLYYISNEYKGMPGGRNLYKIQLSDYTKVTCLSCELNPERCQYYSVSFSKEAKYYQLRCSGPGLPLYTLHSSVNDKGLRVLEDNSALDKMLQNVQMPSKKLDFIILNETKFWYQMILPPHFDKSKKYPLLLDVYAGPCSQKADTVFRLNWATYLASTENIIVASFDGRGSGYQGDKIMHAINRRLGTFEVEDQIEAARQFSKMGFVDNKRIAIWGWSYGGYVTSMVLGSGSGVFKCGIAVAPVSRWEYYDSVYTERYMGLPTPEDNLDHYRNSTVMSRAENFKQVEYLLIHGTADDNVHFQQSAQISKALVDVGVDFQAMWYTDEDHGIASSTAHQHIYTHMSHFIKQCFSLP

Chain of Dipeptidyl peptidase 9 (Q86TI2 whole entry): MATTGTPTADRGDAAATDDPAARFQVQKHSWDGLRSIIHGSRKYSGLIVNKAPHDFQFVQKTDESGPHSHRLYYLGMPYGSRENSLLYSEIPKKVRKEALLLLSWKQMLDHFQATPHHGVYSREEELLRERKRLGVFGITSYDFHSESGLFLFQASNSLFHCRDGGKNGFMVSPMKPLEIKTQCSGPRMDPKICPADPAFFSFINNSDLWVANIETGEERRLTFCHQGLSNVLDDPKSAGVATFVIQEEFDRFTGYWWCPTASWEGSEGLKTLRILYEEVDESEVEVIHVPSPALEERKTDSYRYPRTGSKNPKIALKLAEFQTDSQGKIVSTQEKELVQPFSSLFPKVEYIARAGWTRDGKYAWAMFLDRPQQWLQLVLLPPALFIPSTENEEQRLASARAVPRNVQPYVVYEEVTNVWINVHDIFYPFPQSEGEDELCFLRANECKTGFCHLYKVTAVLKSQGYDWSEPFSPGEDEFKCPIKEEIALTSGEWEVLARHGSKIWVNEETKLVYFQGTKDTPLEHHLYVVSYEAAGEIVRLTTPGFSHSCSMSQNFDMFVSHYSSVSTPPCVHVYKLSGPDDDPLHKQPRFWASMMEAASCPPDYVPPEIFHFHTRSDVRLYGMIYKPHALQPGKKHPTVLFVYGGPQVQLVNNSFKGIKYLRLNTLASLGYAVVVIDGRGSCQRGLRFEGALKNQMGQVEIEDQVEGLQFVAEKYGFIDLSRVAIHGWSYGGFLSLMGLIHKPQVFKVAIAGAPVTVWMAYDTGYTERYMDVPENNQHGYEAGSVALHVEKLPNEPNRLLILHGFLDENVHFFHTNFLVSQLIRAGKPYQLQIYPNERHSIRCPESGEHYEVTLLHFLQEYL
Chain of Dipeptidyl peptidase 8 (Q6V1X1 whole entry): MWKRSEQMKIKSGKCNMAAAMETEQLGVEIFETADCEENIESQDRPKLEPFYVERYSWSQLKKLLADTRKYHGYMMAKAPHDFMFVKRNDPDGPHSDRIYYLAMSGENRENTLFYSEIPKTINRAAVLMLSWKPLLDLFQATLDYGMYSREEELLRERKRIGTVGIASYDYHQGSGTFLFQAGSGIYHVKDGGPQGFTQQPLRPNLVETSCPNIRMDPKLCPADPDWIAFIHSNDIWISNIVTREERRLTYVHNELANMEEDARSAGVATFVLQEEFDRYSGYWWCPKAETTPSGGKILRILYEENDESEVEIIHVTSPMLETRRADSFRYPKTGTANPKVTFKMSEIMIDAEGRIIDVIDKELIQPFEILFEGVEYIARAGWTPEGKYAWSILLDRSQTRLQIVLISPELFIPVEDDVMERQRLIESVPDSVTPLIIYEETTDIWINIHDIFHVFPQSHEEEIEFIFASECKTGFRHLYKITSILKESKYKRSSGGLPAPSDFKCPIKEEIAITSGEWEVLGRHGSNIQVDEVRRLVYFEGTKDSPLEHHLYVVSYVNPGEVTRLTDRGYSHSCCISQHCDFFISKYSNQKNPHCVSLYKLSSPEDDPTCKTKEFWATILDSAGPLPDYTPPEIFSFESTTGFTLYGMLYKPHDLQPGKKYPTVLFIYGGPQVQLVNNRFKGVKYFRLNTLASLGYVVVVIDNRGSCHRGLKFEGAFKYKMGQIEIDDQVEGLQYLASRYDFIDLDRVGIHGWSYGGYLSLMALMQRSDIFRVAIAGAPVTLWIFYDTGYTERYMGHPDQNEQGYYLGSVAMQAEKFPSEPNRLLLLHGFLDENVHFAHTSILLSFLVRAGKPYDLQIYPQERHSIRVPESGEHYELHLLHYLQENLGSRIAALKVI

## Cc1ccnc(Nc2cc(N3CCNCC3)nc3ccnn23)c1
Dipeptidyl peptidase 8
  IC50: > 100 µM
Dipeptidyl peptidase 9
  IC50: > 100 µM

## N[C@@H]1CCCN(c2cc(NCCc3ccc(Cl)cc3Cl)n3nccc3n2)C1
Dipeptidyl peptidase 8
  IC50: > 100 µM
Dipeptidyl peptidase 9
  IC50: > 100 µM

## Clc1ccc(Nc2cc(N3CCNCC3)nc3ccnn23)c(Cl)c1
Dipeptidyl peptidase 8
  IC50: > 100 µM
Dipeptidyl peptidase 9
  IC50: > 100 µM
HepG2
  Activity: Toxic

## Cn1c(=O)cc(N2CCC[C@@H](N)C2)n(Cc2ccccc2C#N)c1=O [ALOGLIPTIN]
Mus musculus [1]
  Activity: inactive
Mus musculus [2]
  Activity: 22.9 mM
Mus musculus [3]
  inhibition in vivo at 10 mg/kg: 30%
Mus musculus [4]
  inhibition in vivo at 10 mg/kg/day: 57%
Mus musculus [5]
  Activity: 16.3 mM
Mus musculus [6]
  Activity: 15 mM
Mus musculus [7]
  Activity: 17.4 mM

## Cc1ccc(Nc2cc(N3CCNCC3)nc3ccnn23)c(C)c1
Dipeptidyl peptidase 8
  IC50: > 100 µM
Dipeptidyl peptidase 9
  IC50: > 100 µM

## Fc1ccc(CNc2cc(N3CCNCC3)nc3ccnn23)c(F)c1
Mus musculus [1]
  Activity: inactive
Mus musculus [2]
  Activity: 16.2 mM
Mus musculus [8]
  Activity: 18.6 mM
Dipeptidyl peptidase 8
  IC50: > 50 µM
Mus musculus [9]
  inhibition in vivo at 1 mg/kg: 26%
Mus musculus [10]
  inhibition in vivo at 10 mg/kg: 22%
Dipeptidyl peptidase 9
  IC50: > 50 µM
Mus musculus [11]
  Activity: 25.7 mM
Mus musculus [3]
  inhibition in vivo at 10 mg/kg: 47%
Mus musculus [4]
  inhibition in vivo at 10 mg/kg/day: 46%
Mus musculus [12]
  Activity: 15.1 mM
Mus musculus [13]
  Activity: 26.7 mM
HepG2
  Activity: Non-Toxic
Mus musculus [14]
  inhibition in vivo at 5 mg/kg: 28%
Mus musculus [15]
  Activity: 23.4 mM
Mus musculus [16]
  Activity: 18.5 mM
Mus musculus [17]
  Activity: 19.1 mM
Mus musculus [5]
  Activity: 13 mM
Mus musculus [18]
  Activity: 18.5 mM
[19]
  viability at 48 h, 100 µM: 90%
Mus musculus [20]
  Activity: 17.4 mM
Mus musculus [21]
  Activity: 15.6 mM
Mus musculus [22]
  Activity: 17.9 mM
Mus musculus [6]
  Activity: 10.9 mM
Mus musculus [23]
  Activity: 14.8 mM
Mus musculus [7]
  Activity: 14.4 mM

## Cc1ccnc(Nc2cc(N3CCC[C@@H](N)C3)nc3ccnn23)c1
Dipeptidyl peptidase 8
  IC50: > 100 µM
Dipeptidyl peptidase 9
  IC50: > 100 µM

## N[C@@H]1CCCN(c2cc(NCc3ccc(O)cc3)n3nccc3n2)C1
Dipeptidyl peptidase 8
  IC50: > 50 µM
Dipeptidyl peptidase 9
  IC50: > 50 µM

## c1cc2nc(N3CCOCC3)cc(Nc3cc[nH]n3)n2n1
Dipeptidyl peptidase 4
  IC50: > 100 µM

## Clc1ccc(CCNc2cc(N3CCNCC3)nc3ccnn23)c(Cl)c1
Dipeptidyl peptidase 8
  IC50: > 100 µM
Dipeptidyl peptidase 9
  IC50: > 100 µM
HepG2
  Activity: Toxic
